Screening results (PubChem)
Sampled rows, rich in hits. Any-hit rate of the full collection: about 5%.
CHOP UPR activ = apoptotic UPR (CHOP) activation; CHO-CHOP luciferase reporter, luminescence; percent of tunicamycin response over DMSO baseline; activation, % at 10 µM; hit rate 0.34% among 330,000; AID 449763;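 active = at 10 µM dose, activation of 40% or more, normalized to positive control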
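Assay system: CHO-CHOP cells, stable luciferase reporter of PERK-eIF2a-CHOP signalling / Buffer or medium: F12 plus 10% serum / Compound dosing: one dose, 10 µM in 0.5% DMSO / Times: 6 h compound treatment, 37 °C / Technique: luciferase luminescence / Read-out: % reporter activation, DMSO baseline versus tunicamycin full activation / Benchmarks: tunicamycin and DMSO controls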
CSC inhib = cancer stem cell inhibition; cancer stem cell-like cells viability, luminescence; inhibition, % at 7.5 µM; hit rate 1.1% among 300,000; in the data active = inhibition above about 75%; inconclusive = no clear call, values can overlap the other calls; tested in HMLE shEcad cells
T cruzi repl = blocks replication of Trypanosoma cruzi | T. cruzi beta-gal in NIH3T3, luminescence, 90 h | inhibition, % (test concentration not listed) | hit rate 1.4% among 300,000;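 active = mean inhibition across valid replicates above about 55%, limit read from the data; inconclusive = mean below that limit but half or more replicates reach it; inactive = mean below it, under half of replicates reach it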;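 also: signal also drops with host cell toxicity which is not excluded here; higher percent means less beta-gal luminescence so fewer parasites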
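Assay system: NIH/3T3 host cells with β-galactosidase reporter T. cruzi; input: 5,000 host fibroblasts per well; compound: single 50 nL compound addition per well in DMSO; timing: ≥90 h infection period, 3 h prior cell attachment; measured by: GalScreen β-gal luminescence, detergent lysis, 60 min; evaluation: percent inhibition of parasite-derived β-gal signal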
Beta cell apopt = beta cell apoptosis inhibition | INS-1E cytokine-induced death, ATP luminescence, 48 h; percent of positive-control rescue, neutral wells zero | protection from apoptosis, % (concentration not given with the values) | hit rate 0.8% among 300,000;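 active = Every replicate reaches about 75%, or at least half do and their mean reaches it too, limit read from the data; inconclusive = At least half of replicates reach the limit but their mean does not; inactive = Under half of replicates reach the limit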;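 also: higher means more ATP so stronger rescue from cytokine killing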
Mdm2 MdmX PPI = inhibitors of human Mdm2/MdmX interaction | SaOS-2 split-luciferase Mdm2/MdmX complementation, luminescence | hit rate 3% among 330,000 | AID 485346 | inhibition, % at 8 µM | O15151+Q00987;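 active = inhibition of at least 50% at 8 µM in the primary screen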
Target sequence (O15151 whole entry, looked up): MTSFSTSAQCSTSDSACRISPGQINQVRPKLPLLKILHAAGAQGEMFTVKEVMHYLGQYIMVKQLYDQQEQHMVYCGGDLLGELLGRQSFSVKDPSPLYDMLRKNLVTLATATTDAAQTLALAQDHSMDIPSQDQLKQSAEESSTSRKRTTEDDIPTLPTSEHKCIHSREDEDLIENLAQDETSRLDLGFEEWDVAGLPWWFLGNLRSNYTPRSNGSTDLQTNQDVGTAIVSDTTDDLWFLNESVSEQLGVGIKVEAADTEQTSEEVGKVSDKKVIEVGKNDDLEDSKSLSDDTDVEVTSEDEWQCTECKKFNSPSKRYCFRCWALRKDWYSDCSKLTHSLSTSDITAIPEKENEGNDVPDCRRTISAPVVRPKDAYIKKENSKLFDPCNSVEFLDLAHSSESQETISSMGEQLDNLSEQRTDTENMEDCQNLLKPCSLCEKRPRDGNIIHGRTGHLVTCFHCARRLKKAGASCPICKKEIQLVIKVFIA
Target sequence (Q00987 whole entry, looked up): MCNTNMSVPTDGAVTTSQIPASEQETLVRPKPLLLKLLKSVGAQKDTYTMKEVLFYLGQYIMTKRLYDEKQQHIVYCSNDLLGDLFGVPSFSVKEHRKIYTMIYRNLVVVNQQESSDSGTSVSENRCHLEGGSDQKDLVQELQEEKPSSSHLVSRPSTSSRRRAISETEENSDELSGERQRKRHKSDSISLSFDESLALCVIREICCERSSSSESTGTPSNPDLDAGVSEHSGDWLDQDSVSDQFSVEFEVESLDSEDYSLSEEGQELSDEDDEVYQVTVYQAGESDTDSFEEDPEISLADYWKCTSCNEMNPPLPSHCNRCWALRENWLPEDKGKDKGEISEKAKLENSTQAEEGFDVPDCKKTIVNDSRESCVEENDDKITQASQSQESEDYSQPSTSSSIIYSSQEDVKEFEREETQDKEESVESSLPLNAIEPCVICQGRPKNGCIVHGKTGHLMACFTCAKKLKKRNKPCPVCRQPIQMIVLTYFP
UPR XBP1 act = activators of adaptive arm of unfolded protein response (XBP1); CHO-XBP1 luciferase reporter, IRE1-XBP1 UPR activation, luminescence; percent of tunicamycin response, DMSO as zero; activation, % at 20 µM; hit rate 0.33% among 330,000; AID 463104;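 active = versus positive control, 20 µM dose yields 30% or more activation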
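Material – CHO cell line with stable XBP1 luciferase reporter · Buffer or medium – F12 plus 10% FBS · Compound – single point, 20 µM final compound, 1% DMSO · Schedule – 16-18 h cell attachment at 37 °C, then 6 h compound exposure · Signal – Steady-Glo luminescence read · Benchmarks – high control tunicamycin 10 µg/mL final, low control DMSO vehicle only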
Large screens that a line does not name were inactive.

COc1ccc(-n2c(SCC#N)nc3c(sc(=S)n3-c3ccccc3)c2=O)c(OC)c1	none (no result: CSC inhib, Beta cell apopt)
CC1=C(CC(=O)c2ccccc2)C(=O)c2ccccc2C1=O	Beta cell apopt 98
CC(C)(C)c1ccc(NNC(=O)C2CCC2)cc1	Beta cell apopt 109
COc1cccc(OCC(O)CN2CCN(CCN3C(=O)c4cccc5cccc(c45)C3=O)CC2)c1 (centres undefined)	T cruzi repl 70
N=c1c2c(n(Cc3ccc(F)cc3)c3c1CCC3)CCCC2	T cruzi repl 63
CC1=C(C(=O)N2CCc3ccccc32)C2(CCC(C)CC2)OC1=O (centres undefined)	T cruzi repl 60
O=C(NC(=S)Nc1ccc(CN2CCCCC2)cc1)c1cccc(OCc2ccccc2)c1	T cruzi repl 73 (no result: CSC inhib, Beta cell apopt)
Cc1ccc(S(=O)(=O)c2nc(-c3ccc(F)cc3)oc2N2CCOCC2)cc1	none
O=C(NC(=S)NCCN1CCOCC1)c1ccc(Cl)cc1	none
Cc1cc(NC(=O)CSc2c[nH]c3ccccc23)no1	none
CCOc1ccc(N(CC(=O)Nc2ccc(C)c(C)c2)S(=O)(=O)c2c(C)noc2C)cc1	none (no result: Beta cell apopt)
COc1cccc(NC(=S)N(CCN(C)C)C(C)c2ccncc2)c1 (centres undefined)	none
CCN(CC)CCC(c1ccc(N(C)C)cc1)c1c(O)cc(OC)cc1OC (centres undefined)	none
COc1c(OC)c(O)c2c(=O)cc(-c3c(O)cccc3O)oc2c1OC	none (no result: Beta cell apopt)
Cc1ccc2c(c1)sc[n+]2Cc1ccccc1	T cruzi repl 55
Cc1cc(-c2ccccc2)n(-c2cc(N/N=C/c3ccccc3O)ncn2)n1	CSC inhib 105.1, Beta cell apopt 77.3 (no result: CHOP UPR activ, T cruzi repl, Mdm2 MdmX PPI, UPR XBP1 act)
Fc1ccc(NC(=S)NC2CCN(Cc3ccccc3)CC2)cc1	none (no result: CSC inhib, T cruzi repl)
CC(C)Cc1nnc(NC(=O)c2cccc(S(=O)(=O)N3CCN(C)CC3)c2)s1	T cruzi repl 60
O=C(O)CCCCC1SCC2NC(=O)NC21 (centres undefined)	none
N#C/C(=C/c1ccc(OCc2ccc(C(=O)O)cc2)cc1)C(=O)Nc1ccccc1	none
Cc1ccc(C(=O)NCCc2nc3ccccc3[nH]2)cc1[N+](=O)[O-]	T cruzi repl 58.3
COc1ccc(NC(=O)c2cc(-c3cc(C)cc(C)c3O)n[nH]2)cc1Cl	CSC inhib 99.3
Cc1nc(OCc2c(C)noc2C)c2ccccc2n1	none (no result: CSC inhib)
O=C(NCCc1nc2ccccc2[nH]1)c1ccc(Cl)c([N+](=O)[O-])c1	none
COc1ccc(CN2CCCC(CNC(=O)c3ccc(F)cc3)C2)c(C)c1C (centres undefined)	T cruzi repl 70.6
CCN1CCN(c2ccc(S(=O)(=O)N3CCCCC3)cc2NC(=O)c2ccccc2)CC1	none (no result: CSC inhib)
COc1cc(/C=N/NC(=O)c2cc(-c3ccccc3)nc3ccccc23)ccc1O	none
COc1ccc(C2/C=C\CN(C(=O)c3ccccc3)[C@H](Cc3ccccc3)C(=O)N2Cc2ccc(F)cc2)cc1 (some centres undefined)	Beta cell apopt 94
CC(=O)N(Cc1cccnc1)c1cccc(-c2nc3ccccc3s2)c1	T cruzi repl 59
CC(C)(C)n1[nH]c2c3c(ccc2c1=O)C(=O)c1ccccc1C3=O	Beta cell apopt 85.8
O=C(Nc1ccccc1)Nc1nc(-c2ccccc2)cs1	none
CC1C(=O)C(C)C(c2ccc3c(c2)OCO3)NC1c1ccc2c(c1)OCO2 (centres undefined)	none
CCOC(=O)C1=C(CC)Nc2ccccc2N=C1NC(=O)c1cc(C)on1	none (no result: CSC inhib, T cruzi repl)
O=C(NNC(=O)c1cc(-c2ccc(Cl)c(Cl)c2)nc2ccccc12)Nc1ccccc1	CSC inhib 92.2
CCN(CC)S(=O)(=O)c1cccc(-c2nnc(SCC(=O)c3cc(C)n(C4CC4)c3C)o2)c1	none
CCN(CC)S(=O)(=O)c1ccc(Oc2ccc(S(=O)(=O)N(CC)CC)cc2)cc1	Beta cell apopt 113
CCCCCc1cc(O)c2c(C)cc(=O)oc2c1	Beta cell apopt 130.0
O=C(Nc1ccccc1)c1ccc(Nc2c([N+](=O)[O-])cc([N+](=O)[O-])c3ccccc23)cc1	T cruzi repl 66
COCCCn1c(SCCc2ccccc2)nc2cc(OC)c(OC)cc2c1=N	CSC inhib 83.4
COc1ccc(-c2noc(CCC(=O)Nc3cc(Cl)c(OC)cc3OC)n2)cc1	none
O=c1cc(-c2ccccc2)nc2c(-c3ccccc3)c(C(F)(F)F)[nH]n12	CSC inhib 90 (no result: Beta cell apopt)
CCOC(=O)c1c(-c2ccccc2)csc1NC(=O)c1nn(CC)cc1Br	CSC inhib 80, T cruzi repl 63
COc1ccccc1C1NC=C([N+](=O)[O-])C=C1[N+](=O)[O-] (centres undefined)	T cruzi repl 78 (no result: CSC inhib)
CC1(C)CC(N2CCN(c3ccccc3)CC2)=CC(=[N+]2CCCC2)C1	T cruzi repl 67.6, Beta cell apopt 97.2
O=C(NCCCN1CCOCC1)c1ccc(Sc2ccc(F)cc2)c([N+](=O)[O-])c1	T cruzi repl 61.4
Cc1ccc(CN2CCC(Oc3cccc(C(=O)N(C)CCN(C)C)c3)CC2)cc1C	T cruzi repl 57.4
COc1cccc(CN(C)C(=O)c2cc(COc3c(F)cccc3F)on2)c1	none
CC1(C)C2CCC1(C)C(OCC[N+](C)(C)CC(=O)OC1CCCCC1)C2 (centres undefined)	T cruzi repl 63.1
O=[N+]([O-])c1cc(-c2nnc(Nc3ccccc3)c3ccccc23)ccc1N1CCOCC1	T cruzi repl 57
CC1CCCC(C)N1C(=S)SCC(=O)O (centres undefined)	none (no result: CSC inhib)
CC(=O)CSc1nnc2c3ccccc3nc(C(C)(C)C)n12	none
CCNC(=S)NCc1ccc(OC)c(OC)c1	none
CCOc1ccccc1-c1nc(CN2CCCN(C(=O)c3ccco3)CC2)c(C)o1	none
CCOC(=O)/C=C1/N(C)c2ccccc2C1(C)C	none
CCN1/C(=C/C(C)=O)Sc2ccc(OC)cc21	none
